Assay results taken from ChEMBL document CHEMBL1145138, “Design and synthesis of 4-azaindoles as inhibitors of p38 MAP kinase” (J Med Chem, 2003).

Tests used:
[1] = molecular target: Mitogen-activated protein kinase 14 (Homo sapiens, UniProt Q16539); test: In vitro inhibitory concentration against Mitogen-activated protein kinase p38 alpha
[2] = molecular target: Mitogen-activated protein kinase 14 (Rattus norvegicus) (UniProt P70618); test: In vivo percent inhibition of LPS stimulated TNF alpha synthesis in rat at a concentration of 30 mg/kg; assay type: functional, organism-based; parameters: dose 30 mg/kg
Method in brief: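 Female Wistar/Han rats, 8 per group, were dosed orally at −30 min with compound in CMC vehicle (0.9% NaCl, 0.5% Na-CMC, 0.4% polysorbate 80, 0.9% benzyl alcohol) or with vehicle alone. LPS 50 μg/kg was given ip at 0 h. At 1.5 h, blood was taken by cardiocentesis after CO₂ euthanasia, and serum TNFα was measured by ELISA against vehicle controls.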

Chain of Mitogen-activated protein kinase 14 (Rattus norvegicus) (P70618 whole entry): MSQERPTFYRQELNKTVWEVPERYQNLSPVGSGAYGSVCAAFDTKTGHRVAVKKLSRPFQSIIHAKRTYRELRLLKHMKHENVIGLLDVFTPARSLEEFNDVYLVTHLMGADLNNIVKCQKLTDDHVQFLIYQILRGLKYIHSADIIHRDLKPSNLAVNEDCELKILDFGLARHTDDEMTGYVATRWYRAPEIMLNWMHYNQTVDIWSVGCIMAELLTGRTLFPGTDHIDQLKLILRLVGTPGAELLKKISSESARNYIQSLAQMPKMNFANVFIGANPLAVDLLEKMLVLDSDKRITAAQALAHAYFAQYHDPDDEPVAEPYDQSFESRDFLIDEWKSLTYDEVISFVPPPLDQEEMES
Chain of Mitogen-activated protein kinase 14 (Q16539 whole entry): as the sequence (P70618 whole entry) above, with V17I, H48L, A263T, E321D, F332L counted along it

Row | IC50 [1] [nM] | inhibition [2] [%] | Structure (SMILES)
1 | 895 | 26 | Fc1ccc(-c2c(-c3ccncc3)[nH]c3cncnc23)cc1
2 | 172 | – | OCCn1c(-c2ccncc2)c(-c2ccc(F)cc2)c2ncccc21
3 | 5 | 69 | OCCCCNc1cc(-c2[nH]c3cccnc3c2-c2ccc(F)cc2)ccn1
4 | 3300 | – | Nc1ncnc2c1cc(-c1ccncc1)n2-c1ccc(F)cc1
5 | 23600 | 50 | O=C(O)Cn1c(-c2ccncc2)c(-c2ccc(F)cc2)c2ncccc21
6 | 1970 | 75 | Fc1ccc(-c2c(-c3ccncc3)n(CCN3CCCCC3)c3cccnc23)cc1
7 | – | 44 | Fc1ccc(-c2c(-c3ccncc3)oc3cccnc23)cc1
8 | 24 | 41 | CCn1c(-c2ccncc2)c(-c2ccc(F)cc2)c2ncccc21
9 | 3 | 88 | OCCNc1cc(-c2[nH]c3cccnc3c2-c2ccc(F)cc2)ccn1

Row | Structure (SMILES) | IC50 [1] [nM] | inhibition [2] [%]
10 | Cn1c(-c2ccncc2)c(-c2ccc(F)cc2)c2ncccc21 | 98 | 53
